{"data": "Results collected from several papers", "target": "Mitogen-activated protein kinase kinase kinase 4 (MAP3K4, Homo sapiens, UniProt Q9Y6R4)", "note": "Lines come from different studies, so protocols differ."}
{"SMILES": "CCC(=O)N[C@H]1CC[C@@H](C(=O)N(C)c2ccc(-c3nc4ccccc4o3)cc2)C1", "observed": "cell-free assay", "method": "competition with immobilised ligand", "concentration": "1 µM", "remaining binding": "100%"}
{"SMILES": "N#Cc1ccccc1CSc1nnc2c(n1)[nH]c1ccccc12", "observed": "binding", "method": "competition with immobilised ligand", "concentration": "10 µM", "remaining binding": "100%"}
{"SMILES": "Cc1nc(N2CC[C@@H](O)C2)ncc1-c1cc(C(F)(F)F)cc2[nH]ncc12", "observed": "binding", "method": "competition with immobilised ligand", "concentration": "1 µM", "remaining binding": "100%"}
{"SMILES": "CN(CCCC(F)(F)F)c1nccc(-c2cnn3ncccc23)n1", "observed": "binding", "concentration": "1 µM", "remaining binding": "81%"}
{"SMILES": "O=C(N[C@H]1CCCCC/C=C\\C2C[C@@]2(C(=O)O)NC(=O)[C@@H]2C[C@@H](Oc3ccncc3)CN2C1=O)OC1CCCC1 (stereo partly drawn)", "observed": "binding", "method": "competition with immobilised ligand", "concentration": "1 µM", "remaining binding": "91%"}
{"SMILES": "O=C(c1ccc(Nc2ncc(Cl)c(-c3cc4ccccc4s3)n2)cc1)N1CCC(N2CCCC2)CC1", "observed": "binding", "method": "competition with immobilised ligand", "concentration": "1 µM", "remaining binding": "33%"}
{"SMILES": "C[C@@H]1CN(c2ccc3ncc(-c4ccc5[nH]nc(C6CC6)c5c4)n3n2)C[C@H](C)O1", "observed": "binding", "method": "competition with immobilised ligand", "concentration": "50 nM", "remaining binding": "100%"}
{"SMILES": "FC(F)(F)Oc1cccc(-c2cnc3ccc(-c4ccncc4)nn23)c1", "observed": "cell-free assay", "method": "competition with immobilised ligand", "concentration": "5 µM", "remaining binding": "84%"}
{"SMILES": "N[C@@H]1CCN(c2nccc(-c3cnn4ncccc34)n2)C1", "observed": "binding", "concentration": "1 µM", "remaining binding": "100%"}
{"SMILES": "O=C(c1ccc(Nc2nccc(-c3cc4ccccc4s3)n2)cc1)N1CCC(N2CCCC2)CC1", "observed": "binding", "method": "competition with immobilised ligand", "concentration": "1 µM", "remaining binding": "70%"}
{"SMILES": "C[C@@H]1CCN(c2nccc(-c3cnn4ncccc34)n2)C1", "observed": "binding", "concentration": "1 µM", "remaining binding": "100%"}
{"SMILES": "O=C(O)[C@H]1[C@H](Cn2nnc3ccccc3c2=O)CC[C@@H]1C(=O)c1ccc(OCCC2CCOCC2)cc1", "observed": "cell-free assay", "method": "competition with immobilised ligand", "concentration": "1 µM", "remaining binding": "100%"}
{"SMILES": "CN(C)c1nccc(-c2cnn3ncccc23)n1", "observed": "binding", "concentration": "1 µM", "remaining binding": "100%"}
{"SMILES": "CNC(=O)[C@@H]1CC[C@@H](n2c(-c3ccc4cnccc4c3)nc3ccc(C(=O)NCc4cccc(C(N)=O)c4)cc32)C1", "observed": "binding", "method": "competition with immobilised ligand", "concentration": "1 µM", "remaining binding": "100%"}
{"SMILES": "c1cnn2ncc(-c3ccnc(N4CCC45COC5)n3)c2c1", "observed": "binding", "concentration": "1 µM", "remaining binding": "97%"}
{"SMILES": "CSc1cccnc1N1CCN(Cc2nc3ccccc3[nH]2)CC1", "observed": "cell-free assay", "method": "competition with immobilised ligand", "concentration": "1 µM", "remaining binding": "100%"}
{"SMILES": "C[C@@H](c1ccc(-n2cnc3c(N)ncnc32)cc1)N1CCc2nn(C)c(Cc3ccccc3)c2C1=O", "observed": "binding", "method": "competition with immobilised ligand", "concentration": "0.1 µM", "remaining binding": "100%"}
{"SMILES": "O=C(NCCCN1CCOCC1)c1ccc(Nc2ncc(Cl)c(-c3ccc(Cl)s3)n2)cc1", "observed": "binding", "method": "competition with immobilised ligand", "concentration": "1 µM", "remaining binding": "54%"}
{"SMILES": "c1cncc(-c2cccc(Nc3nccc(NC4CCCCC4)n3)c2)c1", "observed": "binding", "method": "competition with immobilised ligand", "concentration": "10 µM", "remaining binding": "88%"}
{"SMILES": "CN(C)C(=O)Cn1cc(-c2nc(C3(c4ccc(-c5cnc(N)nc5)cc4)CC3)no2)cn1", "observed": "cell-free assay", "method": "competition with immobilised ligand", "concentration": "1 µM", "remaining binding": "92%"}
{"SMILES": "O=C(NCC1CCOCC1)c1n[nH]cc1NC(=O)c1c(F)cccc1F", "observed": "binding", "method": "competition with immobilised ligand", "concentration": "1 µM", "remaining binding": "100%"}
{"SMILES": "C[C@@H]1CN(c2cc(-c3n[nH]c4ccc(OC5(C)CC5)cc34)ncn2)C[C@H](C)O1", "observed": "cell-free assay", "method": "competition with immobilised ligand", "concentration": "0.1 µM", "remaining binding": "100%"}
{"SMILES": "Cc1cnn2ncc(-c3ccnc(N(C)C)n3)c2c1", "observed": "binding", "concentration": "1 µM", "remaining binding": "86%"}
{"SMILES": "CCN1CCN(Cc2ccc(C(=O)Nc3ccc(C)c(Oc4ccc5c(c4)CC(=O)N5)c3)cc2C(F)(F)F)CC1", "observed": "binding", "method": "competition with immobilised ligand", "concentration": "1 µM", "remaining binding": "100%"}
